# Source: publication PMC6008642 (Biochemistry, 2018)
# Experiments:
# [1] = target: full-length GFP-Munc13-1 W588K (Rattus norvegicus, UniProt Q62768, W588K); assay: PMA-induced membrane translocation, confocal microscopy of Neuro-2a cells; format: cell-based; details: 1000 nM PMA, 0-8 min, vs wild-type
# [2] = target: full-length GFP-Munc13-1 W588F (Rattus norvegicus, UniProt Q62768, W588F); assay: as above; format: cell-based; details: 1000 nM PMA, 0-8 min, vs wild-type
# [3] = target: full-length GFP-Munc13-1 W588A (Rattus norvegicus, UniProt Q62768, W588A); assay: PMA-induced membrane translocation, confocal microscopy of Neuro-2a cells; format: cell-based; details: 1000 nM PMA, 0-8 min, vs wild-type
# Procedure, shortened: (§1)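 EGFP-tagged full-length rat Munc13-1 mutants were made by site-directed mutagenesis. Neuro-2a cells (passage 2–15; RPMI-1640, 10% FBS, 2 mM L-glutamine; 37 °C) were transfected with Lipofectamine 3000. After 24 h, cells went into phenol-red-free DMEM with 1% FBS. PMA (1000 nM) was added at time 0, with confocal imaging every 20 s (ex 488 nm, em 500–530 nm). Membrane/cytoplasm intensity ratio used three ~5 μm2 regions at 0, 2, 4 and 8 min; 3 cells × 3 experiments, mean ± SEM.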
# [4] = target: full-length GFP-Munc13-1 W599D (Rattus norvegicus, UniProt Q62768, W588D); assay: as above; format: cell-based; details: 1000 nM PMA, 0-8 min, vs wild-type
# Procedure, shortened: as §1
# [5] = target: full-length GFP-Munc13-1 W588Y (Rattus norvegicus, UniProt Q62768, W588Y); assay: as above; format: cell-based; details: 1000 nM PMA, 0-8 min, vs wild-type
# Procedure, shortened: as §1
# [6] = target: GFP tagged Munc13-1 C1 domain (Rattus norvegicus, UniProt Q62768); assay: Translocation after PMA treatment, confocal microscopy of LNCaP cells; format: cell-based
# Procedure, shortened: (§2)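 LNCaP cells (passage 2–15; RPMI-1640, 10% FBS, 2 mM L-glutamine) were grown to 75% confluency and transfected with Lipofectamine plus Plus reagent 24 h after plating. They expressed GFP-tagged rat Munc13-1 C1 domain or GFP-tagged full-length protein. After a further 24 h, cells were moved to phenol-red-free DMEM with 1% FBS. PMA (100 or 1000 nM) was added and localization was followed by live confocal imaging (GFP ex 488 nm); 3 independent experiments.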
# [7] = target: GFP-tagged full-length Munc13-1 (Rattus norvegicus, UniProt Q62768); assay: as above; format: cell-based
# Procedure, shortened: as §2
# Munc13-1 WT C1 domain = Munc13-1 WT C1 domain (Rattus norvegicus, UniProt Q62768); assay: In vitro [^3H]PDBu binding assay, GST-tagged C1 domain; details: for Kd: 100 μg/mL lipid
# [8] = target: Munc13-1 W22A mutant C1 domain (Rattus norvegicus, UniProt Q62768, W588A); assay: as above; details: 100 μg/mL lipid, 0.1 mM Ca2+
# [9] = target: Munc13-1 W22A mutant C1 domain; assay: as above; design: species or system rat
# [10] = target: Munc13-1 W22K mutant C1 domain (Rattus norvegicus, UniProt Q62768, W588K); assay: as above; details: 100 μg/mL lipid, 0.1 mM Ca2+
# [11] = target: Munc13-1 W22K mutant C1 domain; assay: as above; design: species or system rat
# [12] = target: full-length Munc13-1 wild-type protein (Rattus norvegicus, UniProt Q62768); format: binding; details: 100 μg/mL lipid (100% PS), 0.1 mM Ca2+
# Procedure, shortened: (§3)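 Rat full-length Munc13-1 (WT or W588 mutant) was expressed as an N-terminal Halo fusion in transfected HEK-293 cells and harvested after one day. It was purified on Halo-link resin, released with TEV protease and stored in 30% glycerol at –80 °C. [3H]PDBu saturation binding used 100 μg/mL lipid (100% PS) and 0.1 mM Ca2+. Kd came from saturation/Scatchard analysis; triplicate points, 3–6 experiments, mean ± SEM.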
# [13] = target: full-length Munc13-1 protein incorporating the W22K mutation (W588 K) (Rattus norvegicus, UniProt Q62768, W588K); details: in vitro binding conditions as for full-length WT
# Procedure, shortened: as §3
# [14] = target: full-length Munc13-1 mutated at W588D (Rattus norvegicus, UniProt Q62768, W588D); format: binding; details: preparation from cells expressing the mutant
# PKCδ C1B W22R = details: PS concentration 10%; cited from earlier work
# W22G of PKCδ C1B = details: 100% PS; cited from earlier work
# W22G of PKCθ C1B = details: 100% PS; cited from earlier work
structure (smiles),measurement,setting,value
"CCCCCCCCCCCCCC(=O)O[C@@H]1[C@@H](C)[C@@]2(O)[C@@H](C=C(CO)C[C@]3(O)C(=O)C(C)=C[C@@H]23)[C@@H]2C(C)(C)[C@]12OC(C)=O [PMA, phorbol 12-myristate 13-acetate]",translocation in response to PMA,[1],did not significantly influence the translocation
same,translocation in response to PMA,[2],did not significantly influence the translocation
same,translocation in response to PMA,[3],significantly decreased translocation
same,translocation in response to PMA,[4],totally abolished
same,translocation in response to PMA,[5],delayed
same,translocation of GFP-C1 domain,[6]; 100 nM PMA,Translocation was not observed
same,translocation of GFP-C1 domain,[6]; 1000 nM PMA,translocated within 10 min from the nucleus to internal membranes but not to the plasma membrane
same,translocation of full-length Munc13-1,[7],translocated to the plasma membrane
"CCCC(=O)O[C@@H]1[C@@H](C)[C@@]2(O)[C@@H](C=C(CO)C[C@]3(O)C(=O)C(C)=C[C@@H]23)[C@@H]2C(C)(C)[C@]12OC(=O)CCC [[^3H]PDBu, [20-^3H]Phorbol 12,13-dibutyrate]",amount of [^3H]PDBu bound at 100% PS relative to that at 20% PS,"Munc13-1 WT C1 domain; 5 nM [^3H]PDBu, 100 μg/mL phospholipid, 0.1 mM Ca2+",less than 15%
same,fold weaker binding affinity than that of the C1b domain of PKCδ,Munc13-1 WT C1 domain; 100% PS,100 fold
same,Kd,"Munc13-1 WT C1 domain; Lipid 20:80 PS:PC, 0.1 mM Ca2+",32.5 ± 2.6 nM
same,Kd,"Munc13-1 WT C1 domain; Lipid 100:0 PS:PC, 0.1 mM Ca2+",98 ± 36 nM
same,Kd,[8]; Lipid 20:80 PS:PC,> 1000 nM
same,Kd,[8]; Lipid 100:0 PS:PC,460 ± 260 nM
same,Kd(mutant)/Kd(WT),[9]; Lipid 20:80 PS:PC,>31
same,Kd(mutant)/Kd(WT),[9]; Lipid 100:0 PS:PC,4.7
same,Kd,[10]; Lipid 20:80 PS:PC,420 ± 120 nM
same,Kd,[10]; Lipid 100:0 PS:PC,160 ± 20 nM
same,Kd(mutant)/Kd(WT),[11]; Lipid 20:80 PS:PC,13
same,Kd(mutant)/Kd(WT),[11]; Lipid 100:0 PS:PC,1.6
same,Kd,[12],3.7 ± 0.32 nM
same,Kd,[13],3.3 ± 1.2 nM
same,[^3H]PDBu binding,[14],did not see any binding
CCCCCCCCCCCCCC(=O)O[C@@H]1[C@@H](C)[C@@]2(O)[C@@H](C=C(CO)C[C@]3(O)C(=O)C(C)=C[C@@H]23)[C@@H]2C(C)(C)[C@]12OC(C)=O [phorbol ester],Kd,"Munc13-1 WT C1 domain; Lipid 100:0 PS:PC, 0.1 mM Ca2+",98 nM
same,Kd(mutant)/Kd(WT),[9]; Lipid 100:0 PS:PC,~ 5
same,Kd(mutant)/Kd(WT),[11]; Lipid 20:80 PS:PC,13
same,Kd(mutant)/Kd(WT),[11]; Lipid 100:0 PS:PC,1.6
same,Kd,[12],3.7 nM
same,fold reduced phorbol ester affinity as compared to the WT,PKCδ C1B W22R,9 fold
same,fold reduction in phorbol ester affinity as compared to WT,W22G of PKCδ C1B,31 fold
same,fold reduction in phorbol ester affinity as compared to WT,W22G of PKCθ C1B,8 fold
